# Data from ChEMBL document CHEMBL2384912, “Design, synthesis, and inhibitory activity of potent, photoswitchable mast cell activation inhibitors” (J Med Chem, 2013).
# The source made the active and inactive calls. No cut-off for these calls is given here.
# Tests used:
# LAD2 [1] = experiment: Inhibition of human LAD2 mast cell activation assessed as compound 48/80-induced degranulation at 10 to 20 uM incubated for 30 mins prior to compound 48/80 challenge by beta-hexosaminidase release assay in presence of UV light; format: functional, cell-based
# LAD2 [2] = experiment: Inhibition of human LAD2 mast cell activation assessed as compound 48/80-induced degranulation at 10 to 20 uM incubated for 30 mins prior to compound 48/80 challenge by beta-hexosaminidase release assay; format: functional, cell-based
# How it was run: (§1)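 Supernatant was incubated with 2 mg/mL p-nitrophenyl-N-acetyl-D-glucosaminide in citrate buffer pH 4.5 for 1 h at 37 °C and stopped with 0.4 M glycine. A405 was read; % release = supernatant/(supernatant + lysate) × 100.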
# [3] = Ratio of DSCG IC50 to compound IC50 for human LAD2 mast cell; format: functional
# LAD2 [4] = experiment: Inhibition of human LAD2 mast cell activation assessed as compound 48/80-induced degranulation incubated for 30 mins prior to compound 48/80 challenge by beta-hexosaminidase release assay; format: functional, cell-based; how it was run: as §1
# LAD2 [5] = experiment: Inhibition of human LAD2 mast cell activation assessed as compound 48/80-induced degranulation at 10 uM incubated for 30 mins prior to compound 48/80 challenge by beta-hexosaminidase release assay; format: functional, cell-based; how it was run: as §1
# LAD2 [6] = experiment: Inhibition of human LAD2 mast cell activation assessed as compound 48/80-induced degranulation at 100 uM incubated for 30 mins prior to compound 48/80 challenge by histamine release assay; format: functional, cell-based
# How it was run: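 Supernatant histamine was derivatized: NaOH, then 0.25% o-phthalaldehyde in MeOH for 4 min at room temperature, then HCl. Fluorescence was read at ex 360/em 450 nm; n = 3.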
# LAD2 [7] = experiment: Inhibition of human LAD2 mast cell activation assessed as compound 48/80-induced degranulation at 1000 uM incubated for 30 mins prior to compound 48/80 challenge by beta-hexosaminidase release assay; format: functional, cell-based; how it was run: as §1
# LAD2 [8] = experiment: Inhibition of human LAD2 mast cell activation assessed as 1.0 uM compound 48/80-induced degranulation incubated for 30 mins prior to compound 48/80 challenge by beta-hexosaminidase release assay; format: functional, cell-based; how it was run: as §1
# LAD2 [9] = experiment: Inhibition of human LAD2 mast cell activation assessed as 0.1 uM compound 48/80-induced degranulation incubated for 30 mins prior to compound 48/80 challenge by beta-hexosaminidase release assay; format: functional, cell-based; how it was run: as §1
# LAD2 [10] = experiment: Inhibition of human LAD2 mast cell activation assessed as compound 48/80-induced degranulation at 200 to 400 uM incubated for 30 mins prior to compound 48/80 challenge by beta-hexosaminidase release assay; format: functional, cell-based; how it was run: as §1
# LAD2 [11] = experiment: Inhibition of human LAD2 mast cell activation assessed as compound 48/80-induced degranulation at 200 to 400 uM incubated for 30 mins prior to compound 48/80 challenge by beta-hexosaminidase release assay in presence of UV light; format: functional, cell-based
smiles,measurement,setting,value
O=C(O)c1cc(=O)c2c(OCc3cccc(/N=N/c4cccc(COc5cccc6oc(C(=O)O)cc(=O)c56)c4)c3)cccc2o1 (mixture of isomers),inhibition,LAD2 [1],Active
same,inhibition,LAD2 [2],Active
O=C([O-])c1cc(=O)c2c(OCc3ccc(/N=N/c4ccc(COc5cccc6oc(C(=O)[O-])cc(=O)c56)cc4)cc3)cccc2o1.[Na+].[Na+],Ratio IC50,[3],100
same,IC50,LAD2 [4],28 µM
O=C(O)c1cc(=O)c2c(OCc3cccc(/N=N/c4cccc(COc5cccc6oc(C(=O)O)cc(=O)c56)c4)c3)cccc2o1,inhibition,LAD2 [5],Active
same,inhibition,LAD2 [6],Active
same,inhibition,LAD2 [1],Active
same,inhibition,LAD2 [2],Active
O=C(O)c1cc(=O)c2c(OCC(O)COc3cccc4oc(C(=O)O)cc(=O)c34)cccc2o1 [CROMOLYN SODIUM],inhibition,LAD2 [7],Active
same,Activity,LAD2 [6],inactive
same,inhibition,LAD2 [8],inactive
same,IC50,LAD2 [4],> 1000 µM
same,inhibition,LAD2 [9],Active
O=C(O)c1cc(=O)c2c(OCc3ccc(/N=N/c4ccc(COc5cccc6oc(C(=O)O)cc(=O)c56)cc4)cc3)cccc2o1 (mixture of isomers),inhibition,LAD2 [1],Active
same,inhibition,LAD2 [2],Active
O=C(O)c1cc(=O)c2cc(/N=N/c3ccc4oc(C(=O)O)cc(=O)c4c3)ccc2o1,inhibition,LAD2 [10],Active
same,inhibition,LAD2 [11],Active
O=C(O)c1cc(=O)c2c(OCc3ccc(/N=N/c4ccc(COc5cccc6oc(C(=O)O)cc(=O)c56)cc4)cc3)cccc2o1,inhibition,LAD2 [1],Active
same,inhibition,LAD2 [2],Active
O=C([O-])c1cc(=O)c2c(OCc3cccc(/N=N/c4cccc(COc5cccc6oc(C(=O)[O-])cc(=O)c56)c4)c3)cccc2o1.[Na+].[Na+],Ratio IC50,[3],100
same,IC50,LAD2 [4],10 µM
O=C(O)c1cc(=O)c2cc(/N=N/c3ccc4oc(C(=O)O)cc(=O)c4c3)ccc2o1 (mixture of isomers),inhibition,LAD2 [10],Active
same,inhibition,LAD2 [11],Active
